In ChEMBL document CHEMBL2401654, “Synthesis, characterization, and biological assessment of the four stereoisomers of the H(3) receptor antagonist 5-fluoro-2-methyl-N-[2-methyl-4-(2-methyl[1,3']bipyrrolidinyl-1'-yl)phenyl]benzamide” (Bioorg Med Chem Lett, 2013):
Converted amounts (≈) assume the structure as drawn.

What was measured:
Histamine H3 receptor [1] = biological target: Histamine H3 receptor (Homo sapiens, UniProt Q9Y5N1); assay: Displacement of [3H]N-alpha-methylhistamine from recombinant human histamine H3 receptor transfected in CHO cell membranes after 1 hr by scintillation counting analysis
How it was run: (§1)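 Radioligand displacement of [3H]N-α-methylhistamine using membranes from CHO cells stably transfected with recombinant human or rat H3 receptor. Ki is presented as a range of multiple experiments (n ≥ 3).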

Cytochrome P450 1A2 = biological target: T1, Cytochrome P450 1A2 (Homo sapiens, UniProt P05177); assay: Inhibition of CYP1A2 (unknown origin); assay type: ADME
T1 sequence (P05177 whole entry): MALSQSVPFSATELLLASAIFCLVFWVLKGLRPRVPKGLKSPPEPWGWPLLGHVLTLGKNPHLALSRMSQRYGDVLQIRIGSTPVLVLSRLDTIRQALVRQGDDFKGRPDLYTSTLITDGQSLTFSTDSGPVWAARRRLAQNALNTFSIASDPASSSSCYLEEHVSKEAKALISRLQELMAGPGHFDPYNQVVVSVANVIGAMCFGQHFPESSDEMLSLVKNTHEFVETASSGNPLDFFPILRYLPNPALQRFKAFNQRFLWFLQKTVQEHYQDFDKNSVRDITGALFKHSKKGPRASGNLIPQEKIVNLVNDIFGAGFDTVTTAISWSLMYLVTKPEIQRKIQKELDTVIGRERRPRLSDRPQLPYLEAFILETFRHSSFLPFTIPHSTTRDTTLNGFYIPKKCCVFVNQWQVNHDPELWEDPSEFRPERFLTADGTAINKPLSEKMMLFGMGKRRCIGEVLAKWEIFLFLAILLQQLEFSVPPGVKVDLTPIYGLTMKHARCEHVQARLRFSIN

[2] = Drug metabolism in mouse liver microsomes at 5 uM after 20 mins; assay type: ADME, Microsome; details: read-out: Drug metabolism
How it was run: (§2)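 Substrate at 5 µM incubated at 37 °C for 20 min with in-house liver microsome preparations (human, mouse or rat). Reported as the percentage of parent compound metabolized.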

[3] = Drug metabolism in human liver microsomes at 5 uM after 20 mins; assay type: ADME, Microsome; details: read-out: Drug metabolism; how it was run: as §2
Cytochrome P450 3A4 = Cytochrome P450 3A4 (Homo sapiens, UniProt P08684); assay: Inhibition of CYP3A4 (unknown origin); assay type: ADME
hERG (KCNH2) [4] = biological target: T2, hERG (KCNH2) (Homo sapiens, UniProt Q12809); assay: Inhibition of human ERG transfected in CHO cells at 10 uM by patch clamp assay relative to control; assay type: cell-based; details: CHO cells transfected with human ERG
How it was run: (§3)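 Whole-cell patch clamp on CHO cells stably transfected with the human ERG gene.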

Cytochrome P450 2B6 = biological target: T3, Cytochrome P450 2B6 (Homo sapiens, UniProt P20813); assay: Inhibition of CYP2B6 (unknown origin); assay type: ADME
T3 sequence (P20813 whole entry): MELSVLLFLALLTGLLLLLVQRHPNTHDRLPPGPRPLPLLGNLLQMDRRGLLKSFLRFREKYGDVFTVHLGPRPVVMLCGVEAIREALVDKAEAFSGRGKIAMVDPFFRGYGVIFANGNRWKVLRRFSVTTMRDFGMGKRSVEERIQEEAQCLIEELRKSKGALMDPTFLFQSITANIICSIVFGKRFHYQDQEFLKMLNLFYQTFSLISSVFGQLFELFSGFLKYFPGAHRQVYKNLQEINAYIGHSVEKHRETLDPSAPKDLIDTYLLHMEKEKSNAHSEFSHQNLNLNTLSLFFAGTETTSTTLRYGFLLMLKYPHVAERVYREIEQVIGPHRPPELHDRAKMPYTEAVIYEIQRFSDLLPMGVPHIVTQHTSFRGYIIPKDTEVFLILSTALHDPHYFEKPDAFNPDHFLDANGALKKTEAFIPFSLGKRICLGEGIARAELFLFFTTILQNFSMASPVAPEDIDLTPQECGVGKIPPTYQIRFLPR

Cytochrome P450 2D6 = Cytochrome P450 2D6 (Homo sapiens, UniProt P10635); assay: Inhibition of CYP2D6 (unknown origin); assay type: ADME
hERG (KCNH2) [5] = biological target: T2, hERG (KCNH2); assay: Inhibition of human ERG transfected in CHO cells at 1 uM by patch clamp assay relative to control; assay type: cell-based; details: CHO cells transfected with human ERG; how it was run: as §3
[6] = Drug metabolism in rat liver microsomes at 5 uM after 20 mins; assay type: ADME, Microsome; details: read-out: Drug metabolism; how it was run: as §2
Salmonella typhimurium = assay: Mutagenic activity in Salmonella typhimurium by Ames test; assay type: toxicity, organism-based; details: salmonella enterica subsp. enterica serovar typhimurium
Cytochrome P450 2C19 = Cytochrome P450 2C19 (Homo sapiens, UniProt P33261); assay: Inhibition of CYP2C19 (unknown origin); assay type: ADME
Cytochrome P450 2C9 = Cytochrome P450 2C9 (Homo sapiens, UniProt P11712); assay: Inhibition of CYP2C9 (unknown origin); assay type: ADME
Histamine H3 receptor [7] = biological target: Histamine H3 receptor (Rattus norvegicus, UniProt Q9QYN8); assay: Displacement of [3H]N-alpha-methylhistamine from recombinant rat histamine H3 receptor transfected in CHO cell membranes after 1 hr by scintillation counting analysis; design: species or system Membrane; how it was run: as §1
[8] = Genotoxicity in micronucleus (unknown origin)
[9] = Partition coefficient, log P of the compound; assay type: physicochemical; details: octanol/water
[10] = Solubility of the compound in PBS buffer at pH 7.4; assay type: physicochemical
How it was run: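 Solubility measured in PBS at pH 7.4.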

[11] = biological target: Voltage-gated inwardly rectifying potassium channel KCNH2 (Homo sapiens, UniProt Q12809); assay: Inhibition of human ERG transfected in CHO cells by patch clamp assay; assay type: cell-based; how it was run: as §3
[12] = Distribution coefficient, log D of the compound; assay type: physicochemical; details: octanol/water

T2 sequence (Q12809 whole entry): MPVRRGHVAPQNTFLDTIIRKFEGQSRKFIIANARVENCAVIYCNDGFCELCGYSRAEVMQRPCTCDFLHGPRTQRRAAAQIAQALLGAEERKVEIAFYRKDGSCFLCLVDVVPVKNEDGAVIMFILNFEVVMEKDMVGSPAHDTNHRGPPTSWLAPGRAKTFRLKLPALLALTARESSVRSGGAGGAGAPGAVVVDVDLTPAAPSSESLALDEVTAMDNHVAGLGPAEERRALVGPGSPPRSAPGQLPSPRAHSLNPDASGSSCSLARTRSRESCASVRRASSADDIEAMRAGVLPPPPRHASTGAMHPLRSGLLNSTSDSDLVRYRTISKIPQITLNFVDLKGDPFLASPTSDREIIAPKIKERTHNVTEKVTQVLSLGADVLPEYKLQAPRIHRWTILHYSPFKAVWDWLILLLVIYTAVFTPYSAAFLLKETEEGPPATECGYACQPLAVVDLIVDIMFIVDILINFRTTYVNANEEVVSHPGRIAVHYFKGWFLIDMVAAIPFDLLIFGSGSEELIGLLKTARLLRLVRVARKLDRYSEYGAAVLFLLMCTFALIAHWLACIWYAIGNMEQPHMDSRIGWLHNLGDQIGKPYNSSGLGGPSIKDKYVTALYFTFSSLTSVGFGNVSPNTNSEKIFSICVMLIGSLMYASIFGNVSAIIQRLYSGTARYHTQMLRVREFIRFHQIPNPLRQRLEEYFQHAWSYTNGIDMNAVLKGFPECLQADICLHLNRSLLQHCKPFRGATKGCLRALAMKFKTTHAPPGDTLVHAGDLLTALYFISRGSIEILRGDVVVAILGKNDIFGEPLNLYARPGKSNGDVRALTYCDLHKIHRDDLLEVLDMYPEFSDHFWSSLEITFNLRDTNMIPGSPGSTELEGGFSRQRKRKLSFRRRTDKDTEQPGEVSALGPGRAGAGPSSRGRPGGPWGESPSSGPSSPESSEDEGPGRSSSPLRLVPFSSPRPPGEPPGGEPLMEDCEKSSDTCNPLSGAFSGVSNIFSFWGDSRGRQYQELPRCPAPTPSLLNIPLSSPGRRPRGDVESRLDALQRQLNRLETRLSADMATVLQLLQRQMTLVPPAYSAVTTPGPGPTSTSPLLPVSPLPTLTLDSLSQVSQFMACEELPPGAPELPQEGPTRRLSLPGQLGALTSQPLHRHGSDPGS
Cytochrome P450 2C9, sequence (P11712 whole entry): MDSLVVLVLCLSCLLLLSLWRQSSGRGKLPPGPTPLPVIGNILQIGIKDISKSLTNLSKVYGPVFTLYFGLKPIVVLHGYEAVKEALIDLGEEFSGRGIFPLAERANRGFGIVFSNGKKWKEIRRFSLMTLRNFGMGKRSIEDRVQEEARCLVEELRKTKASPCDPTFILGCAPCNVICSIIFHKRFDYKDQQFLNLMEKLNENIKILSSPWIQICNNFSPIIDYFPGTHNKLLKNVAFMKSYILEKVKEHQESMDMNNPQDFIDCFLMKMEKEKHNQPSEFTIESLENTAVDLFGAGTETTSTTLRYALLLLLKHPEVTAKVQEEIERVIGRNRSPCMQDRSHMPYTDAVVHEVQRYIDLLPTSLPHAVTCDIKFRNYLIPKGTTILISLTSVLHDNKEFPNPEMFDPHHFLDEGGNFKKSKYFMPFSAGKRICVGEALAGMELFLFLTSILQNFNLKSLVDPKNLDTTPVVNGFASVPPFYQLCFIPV
Cytochrome P450 2D6, sequence (P10635 whole entry): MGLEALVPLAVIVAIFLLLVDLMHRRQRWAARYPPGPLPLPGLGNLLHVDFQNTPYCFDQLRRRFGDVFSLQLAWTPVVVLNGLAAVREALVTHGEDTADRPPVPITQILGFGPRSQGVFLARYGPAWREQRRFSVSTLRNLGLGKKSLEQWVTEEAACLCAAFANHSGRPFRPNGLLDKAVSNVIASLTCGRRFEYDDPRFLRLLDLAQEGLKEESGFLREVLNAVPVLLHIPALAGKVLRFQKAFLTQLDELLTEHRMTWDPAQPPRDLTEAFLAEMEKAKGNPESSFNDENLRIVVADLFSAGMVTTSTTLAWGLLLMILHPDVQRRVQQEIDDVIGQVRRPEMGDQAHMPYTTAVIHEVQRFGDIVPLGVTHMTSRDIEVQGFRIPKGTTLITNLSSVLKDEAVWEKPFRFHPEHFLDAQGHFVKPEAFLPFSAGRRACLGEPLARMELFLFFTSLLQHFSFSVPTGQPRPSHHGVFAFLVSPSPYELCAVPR
Histamine H3 receptor (Rattus norvegicus, UniProt Q9QYN8), sequence (Q9QYN8 whole entry): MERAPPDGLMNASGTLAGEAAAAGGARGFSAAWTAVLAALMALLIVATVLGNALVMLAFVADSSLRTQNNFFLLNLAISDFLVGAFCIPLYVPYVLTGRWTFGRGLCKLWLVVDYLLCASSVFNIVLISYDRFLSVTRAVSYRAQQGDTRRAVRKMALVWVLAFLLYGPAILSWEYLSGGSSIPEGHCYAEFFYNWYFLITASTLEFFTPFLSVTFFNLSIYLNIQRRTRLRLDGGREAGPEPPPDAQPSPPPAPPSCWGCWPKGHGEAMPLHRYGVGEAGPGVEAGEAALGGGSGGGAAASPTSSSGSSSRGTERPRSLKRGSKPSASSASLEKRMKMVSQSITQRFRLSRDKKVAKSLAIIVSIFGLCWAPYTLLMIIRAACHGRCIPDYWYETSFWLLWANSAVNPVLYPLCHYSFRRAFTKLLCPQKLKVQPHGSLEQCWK
Cytochrome P450 2C19, sequence (P33261 whole entry): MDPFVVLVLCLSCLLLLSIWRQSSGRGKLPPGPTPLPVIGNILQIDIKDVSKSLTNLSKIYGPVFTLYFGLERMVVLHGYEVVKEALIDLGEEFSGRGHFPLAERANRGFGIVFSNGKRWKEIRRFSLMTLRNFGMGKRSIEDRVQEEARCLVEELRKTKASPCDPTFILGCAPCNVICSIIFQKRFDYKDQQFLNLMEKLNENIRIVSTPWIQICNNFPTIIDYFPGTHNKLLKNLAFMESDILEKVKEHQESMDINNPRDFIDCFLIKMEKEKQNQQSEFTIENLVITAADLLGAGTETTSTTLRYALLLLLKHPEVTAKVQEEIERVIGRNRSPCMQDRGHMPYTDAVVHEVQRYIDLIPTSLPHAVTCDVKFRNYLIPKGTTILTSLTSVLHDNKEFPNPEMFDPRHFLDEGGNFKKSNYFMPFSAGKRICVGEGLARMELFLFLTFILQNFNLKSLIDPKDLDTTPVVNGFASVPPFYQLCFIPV
Cytochrome P450 3A4, sequence (P08684 whole entry): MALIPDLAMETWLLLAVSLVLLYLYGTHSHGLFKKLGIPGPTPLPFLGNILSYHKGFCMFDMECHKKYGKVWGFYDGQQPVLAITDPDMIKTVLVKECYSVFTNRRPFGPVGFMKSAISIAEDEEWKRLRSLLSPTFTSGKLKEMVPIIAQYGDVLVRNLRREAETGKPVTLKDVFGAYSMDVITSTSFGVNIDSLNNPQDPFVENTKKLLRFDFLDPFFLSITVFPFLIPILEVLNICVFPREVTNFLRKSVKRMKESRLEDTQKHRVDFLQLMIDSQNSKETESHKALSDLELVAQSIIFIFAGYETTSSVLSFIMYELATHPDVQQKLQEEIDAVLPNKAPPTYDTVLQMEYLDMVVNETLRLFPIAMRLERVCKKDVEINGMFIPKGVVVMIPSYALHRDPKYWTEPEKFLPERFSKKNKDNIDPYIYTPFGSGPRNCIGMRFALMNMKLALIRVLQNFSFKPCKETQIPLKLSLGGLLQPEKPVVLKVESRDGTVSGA
Histamine H3 receptor (Homo sapiens, UniProt Q9Y5N1), sequence (Q9Y5N1 whole entry): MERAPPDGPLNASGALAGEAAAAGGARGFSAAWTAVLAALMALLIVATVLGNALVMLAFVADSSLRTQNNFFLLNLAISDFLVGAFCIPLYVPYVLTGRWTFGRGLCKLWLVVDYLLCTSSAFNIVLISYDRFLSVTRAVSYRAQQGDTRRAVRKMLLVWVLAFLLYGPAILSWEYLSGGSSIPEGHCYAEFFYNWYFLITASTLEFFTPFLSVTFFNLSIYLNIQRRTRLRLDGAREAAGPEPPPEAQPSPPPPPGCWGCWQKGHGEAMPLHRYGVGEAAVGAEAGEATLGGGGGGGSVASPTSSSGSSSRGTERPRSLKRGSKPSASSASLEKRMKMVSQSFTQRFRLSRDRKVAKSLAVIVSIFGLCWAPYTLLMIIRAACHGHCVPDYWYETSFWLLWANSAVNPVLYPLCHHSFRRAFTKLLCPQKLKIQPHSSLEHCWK

| Ki (Histamine H3 receptor [1]) | IC50 (Cytochrome P450 1A2) | metabolised at 20 min, 5 µM [2] | metabolised at 20 min, 5 µM [3] | IC50 (Cytochrome P450 3A4) | IC50 (Cytochrome P450 2B6) | IC50 (Cytochrome P450 2D6) | metabolised at 20 min, 5 µM [6] | IC50 (Cytochrome P450 2C19) | IC50 (Cytochrome P450 2C9) | Ki (Histamine H3 receptor [7]) | logP [9] | solubility [10] | logD [12] | SMILES | inhibition at 10 µM (hERG (KCNH2) [4]) | inhibition at 1 µM (hERG (KCNH2) [5]) | Activity (Salmonella typhimurium) | Activity [8] | IC50 [11] |
| --- | --- | --- | --- | --- | --- | --- | --- | --- | --- | --- | --- | --- | --- | --- | --- | --- | --- | --- | --- |
| 0.82 µM | > 30 µM | 29% | 7% | > 30 µM | > 30 µM | > 30 µM | 60% | > 30 µM | > 30 µM | 0.093 µM |  |  |  | Cc1cc(N2CC[C@H](N3CCC[C@H]3C)C2)ccc1NC(=O)c1cc(F)ccc1C | 84.3% | 43% | Non-toxic | Non-toxic |  |
| 0.018 µM | > 30 µM | 20% | 5% | > 30 µM | > 30 µM | > 30 µM | 36% | > 30 µM | > 30 µM | 0.011 µM | 3.55 | 88.5 µg/mL (≈ 224 µM) | 2.09 | Cc1cc(N2CC[C@@H](N3CCC[C@@H]3C)C2)ccc1NC(=O)c1cc(F)ccc1C | 88.6% | 38.8% | Non-toxic | Non-toxic | 1.8 µM |
